Assay results from ChEMBL document CHEMBL4825680, “Structure-based discovery of potent and selective small-molecule inhibitors targeting signal transducer and activator of transcription 3 (STAT3)” (Eur J Med Chem, 2021).
The source made the active and inactive calls. The rule behind the calls is not given here.

Key:
[1] = molecular target: T1, Signal transducer and activator of transcription 5A (Homo sapiens) (UniProt P42229); test: Inhibition of STAT5 DNA binding in human MDA-MB-468 cells at 3 uM after 3 hrs by EMSA analysis; format: cell-based
T1 sequence (whole entry): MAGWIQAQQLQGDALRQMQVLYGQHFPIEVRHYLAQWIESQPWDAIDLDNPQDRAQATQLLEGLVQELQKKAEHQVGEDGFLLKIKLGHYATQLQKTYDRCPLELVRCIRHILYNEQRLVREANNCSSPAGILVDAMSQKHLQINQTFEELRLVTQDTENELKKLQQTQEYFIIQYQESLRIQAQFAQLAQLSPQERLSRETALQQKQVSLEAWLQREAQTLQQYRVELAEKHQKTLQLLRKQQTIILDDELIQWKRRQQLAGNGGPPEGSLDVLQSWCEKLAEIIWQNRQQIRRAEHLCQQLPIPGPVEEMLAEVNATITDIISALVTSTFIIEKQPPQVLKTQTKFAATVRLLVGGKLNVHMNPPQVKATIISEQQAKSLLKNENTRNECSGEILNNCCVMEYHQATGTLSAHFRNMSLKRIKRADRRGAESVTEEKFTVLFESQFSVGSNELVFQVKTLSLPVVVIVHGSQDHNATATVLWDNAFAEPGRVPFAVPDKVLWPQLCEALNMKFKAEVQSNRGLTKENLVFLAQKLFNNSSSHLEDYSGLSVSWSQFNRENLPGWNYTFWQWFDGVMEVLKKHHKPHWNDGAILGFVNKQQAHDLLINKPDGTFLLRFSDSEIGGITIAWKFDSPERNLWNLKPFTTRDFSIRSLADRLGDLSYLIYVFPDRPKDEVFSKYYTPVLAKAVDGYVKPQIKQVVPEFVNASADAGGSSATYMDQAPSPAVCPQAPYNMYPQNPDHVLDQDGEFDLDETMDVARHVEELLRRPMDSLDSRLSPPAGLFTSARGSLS
How it was run: (§1)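 Cells exposed to vehicle or compound for 3 h. Nuclear extracts prepared and BCA-quantified. Nuclear protein (8–10 µg) incubated with biotinylated STAT3 or STAT5 probe, resolved on 6% native polyacrylamide gel, transferred to nylon membrane and detected with a gel-shift kit.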

[2] = tested on: Breast cancer cell line; test: Antitumor activity against patient-derived breast cancer cells xenografted in NOD/SCID mouse assessed as reduction in pY705-STAT3 expression at 5 to 15 mg/kg, iv administered once daily for 20 days by Western blotting analysis; format: functional, organism-based; conditions: Homo sapiens, dose 5-15 mg/kg, time 20.0 day
[3] = tested on: MDA231-LM2-4175; test: Inhibition of colony formation in human MDA231-LM2-4175 cells at 0.3 uM after 10 to 15 days by crystal violet staining based assay; format: functional, cell-based; conditions: time 10-15 day
How it was run: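 Cells seeded at 0.5×10^3–1×10^3 per well; compound added the next day. Medium and compound renewed every 2–3 days. After about 10–15 days, colonies fixed with 4% paraformaldehyde, stained with crystal violet, scanned and quantified by image analysis. Triplicate.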

[4] = molecular target: T2, Signal transducer and activator of transcription 3 (Homo sapiens, UniProt P40763); test: Inhibition of HA-tagged STAT3 dimerization (unknown origin) expressed in HEK293T cells after 24 hrs by confocal microscopic analysis; format: cell-based; conditions: dose 1-3 µM
T2 sequence (P40763 whole entry): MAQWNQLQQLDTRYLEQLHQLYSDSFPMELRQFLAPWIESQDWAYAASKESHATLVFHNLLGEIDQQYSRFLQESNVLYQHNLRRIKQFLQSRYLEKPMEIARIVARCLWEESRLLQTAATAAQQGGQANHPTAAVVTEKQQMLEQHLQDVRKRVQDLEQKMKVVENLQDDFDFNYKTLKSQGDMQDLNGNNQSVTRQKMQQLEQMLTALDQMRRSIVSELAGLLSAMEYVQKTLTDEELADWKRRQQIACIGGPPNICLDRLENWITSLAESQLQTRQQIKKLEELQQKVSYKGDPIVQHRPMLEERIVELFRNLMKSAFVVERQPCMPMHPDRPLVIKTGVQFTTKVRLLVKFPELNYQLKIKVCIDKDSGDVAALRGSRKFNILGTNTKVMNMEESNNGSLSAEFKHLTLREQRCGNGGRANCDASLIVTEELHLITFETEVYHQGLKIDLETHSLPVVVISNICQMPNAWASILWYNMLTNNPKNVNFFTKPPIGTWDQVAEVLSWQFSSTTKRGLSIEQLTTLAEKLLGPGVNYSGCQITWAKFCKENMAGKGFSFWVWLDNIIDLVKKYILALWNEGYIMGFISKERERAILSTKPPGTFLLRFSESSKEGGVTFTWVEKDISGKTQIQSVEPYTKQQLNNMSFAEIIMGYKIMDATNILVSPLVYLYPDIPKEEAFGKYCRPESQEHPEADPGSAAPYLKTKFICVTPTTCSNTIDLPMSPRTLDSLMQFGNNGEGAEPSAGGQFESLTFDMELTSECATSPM
How it was run: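 HEK-293T cells transfected with HA-STAT3 and Flag-STAT3. After 24 h, treated with vehicle (0.1% DMSO) or compound for 24 h, with IL-6 100 ng/mL added for 30 min. Fixed in paraformaldehyde, permeabilised with Triton X-100, stained with anti-HA and anti-Flag plus Alexa 488/555 secondaries and DAPI. Confocal imaging for colocalisation.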

[5] = tested on: HCC70; test: Antiproliferative activity against human HCC70 cells assessed as reduction in cell viability after 72 hrs by CCK8 assay; format: functional, cell-based; conditions: HCC70, 72 h
How it was run: (§2)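 Cells seeded at 1000–8000 per well were grown overnight, then exposed to 0.1–100 μM compound or 0.1% DMSO vehicle for 72 h. CCK-8 was added for 0.5–4 h at 37 °C and absorbance read at 480 nm. Viability = (OD compound − blank)/(OD vehicle − blank) × 100, with medium as blank. IC50 fitted from three independent experiments.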

[6] = tested on: HCC70; test: Inhibition of cell migration in human HCC70 cells incubated for 12 to 96 hrs by wound healing assay; format: functional, cell-based; conditions: dose 0.3-3 µM, time 12-96 hrs
How it was run: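 Confluent monolayer (0.8–1.2×10^6 cells/well) scratched with a pipette tip, then treated with 0–3 µM compound until vehicle cells filled the gap. Imaged by microscope after about 12–96 h. Triplicate.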

[7] = Antitumor activity against patient-derived breast cancer cells xenografted in NOD/SCID mouse assessed as tumor growth inhibition at 5 mg/kg, iv administered once daily for 20 days; format: functional; conditions: Homo sapiens, Breast cancer cell line, 480 h, time 20 day, read-out: TGI
[8] = tested on: MDA-MB-468; test: Induction of apoptosis in human MDA-MB-468 cells assessed as necrotic cells at 1 uM after 48 hrs by Annexin-V-FITC/propidium iodide staining based flow cytometric analysis (reference value: 0.240%); format: functional
[9] = molecular target: T2, Signal transducer and activator of transcription 3; test: Inhibition of STAT3 DNA binding in human MDA-MB-231 cells at 0.3 to 1 uM after 3 hrs by EMSA analysis; format: cell-based; conditions: dose 0.3-1 µM; how it was run: as §1
[10] = molecular target: T2, Signal transducer and activator of transcription 3; test: Inhibition of STAT3 phosphorylation at Tyr705 residue in human […] cells after 3 hrs by Western blotting analysis; format: cell-based; conditions: MDA-MB-468, dose 0.3-3 µM
[11] = tested on: HCC70; test: Effect on total STAT5 level in human HCC70 cells at 0.3 to 3 uM after 3 hrs by Western blotting analysis; format: functional, cell-based; conditions: dose 0.3-3 µM
How it was run: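 Breast cancer cells were treated with vehicle (0.1% DMSO) or compound, then lysed in RIPA with PMSF and phosphatase inhibitors. 20–50 μg protein was run on 8 or 12% SDS-PAGE, blotted to PVDF, blocked in 5% BSA, probed with primary antibodies overnight at 4 °C, then HRP secondaries, with ECL detection.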

[12] = molecular target: T2, Signal transducer and activator of transcription 3; test: Inhibition of STAT3 in human MDA231-LM2-4175 cells assessed as downregulation of c-Myc expression at 0.3 to 3 uM after 24 hrs by western blot analysis; format: cell-based; conditions: dose 0.3-3 µM
How it was run: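 TNBC cells given vehicle (0.1% DMSO) or graded compound levels for 24 h, lysed in RIPA with PMSF and phosphatase inhibitors. BCA-quantified lysate (20–50 µg) run on SDS-PAGE, transferred to PVDF, blocked in 5% BSA. Probed overnight at 4 °C for Bcl-xL, Mcl-1 and c-Myc, with β-actin. HRP secondary, ECL detection. Three independent experiments.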

[13] = Toxicity in NOD/SCID mouse xenografted with patient-derived breast cancer cells assessed as loss of appetite at 5 to 15 mg/kg, iv administered once daily for 20 days; format: organism-based; conditions: in vivo, 480 h, dose 5-15 mg/kg, time 20 day
[14] = Induction of apoptosis in human MDA231-LM2-4175 cells assessed as late apoptotic cells at 1 uM after 48 hrs by Annexin-V-FITC/propidium iodide staining based flow cytometric analysis (reference value: 2.60%); format: functional
[15] = tested on: MCF7; test: Antiproliferative activity against human MCF7 cells assessed as reduction in cell viability after 72 hrs by CCK8 assay; format: functional, cell-based; conditions: MCF7, 72 h; how it was run: as §2

SMILES: O=C(Cc1c(-c2ccccc2)nc2ccccn12)Nc1ccc2c(c1)S(=O)(=O)C=C2
- inhibition [1]: inactive
- Activity [2]: Active
- inhibition [3]: Active
- inhibition [4]: Dose-Dependent Effect
- IC50 [5]: 1.1 µM
- inhibition [6]: Dose-Dependent Effect
- inhibition in vivo at 5 mg/kg [7]: 32.7%
- Activity [8]: 1.54%
- inhibition [9]: Active
- inhibition [10]: Dose-Dependent Effect
- Activity [11]: inactive
- inhibition [12]: Active
- Activity [13]: Non-Toxic
- Activity [14]: 4%
- IC50 [15]: 7.22 µM
